Test results reported in ChEMBL document CHEMBL4706641, “Novel Carboline Fungal Histone Deacetylase (HDAC) Inhibitors for Combinational Treatment of Azole-Resistant Candidiasis” (J Med Chem, 2021).
In brackets after ≈: the same amount, converted by molar mass. Activity calls are given as the source filed them. The calls are words filed in the database; no cut-off is given here.

Experiments:
Pichia kudriavzevii [1] = test: Synergistic antifungal activity against Candida krusei 10153 incubated for 48 hrs in presence of fluconazole by microdilution assay; assay type: functional
Outline: (§1)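 Checkerboard broth microdilution per CLSI M27-A3 (modified), clinical Candida isolates. Exponential cells in RPMI 1640 (MOPS-buffered) at 10³ cells/mL; fluconazole 0.25–64 μg/mL crossed with test compound 2–64 μg/mL (final). 48 h at 35 °C; OD630 read with background subtracted. MIC80 = 80% growth inhibition; FICI ≤0.5 synergy, >4 antagonism.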

Candida albicans [2] = test: Antifungal activity against Candida albicans 9172 incubated for 48 hrs by microdilution assay; assay type: functional; outline: as §1
Candida tropicalis = test: Synergistic antifungal activity against Candida tropicalis assessed as potentiation of VRC antifungal activity by measuring VRC incubated for 48 hrs in presence of fluconazole by checkerboard microdilution assay; assay type: functional, organism-based
Candida albicans [3] = test: Synergistic antifungal activity against Candida albicans 0304103 at 8 ug/ml incubated for 48 hrs in presence of 32 ug/ml fluconazole by microdilution assay; assay type: functional, organism-based; details: dose 8.0 µg/ml
Candida albicans [4] = test: Synergistic antifungal activity against Candida albicans 4108 incubated for 48 hrs in presence of fluconazole by microdilution assay; assay type: functional; outline: as §1
[5] = target: Histone deacetylase (Homo sapiens) (UniProt Q13547+O15379+Q9UBN7+Q92769+Q9UQL6+Q8WUI4+Q9BY41+Q96DB2+P56524+Q9UKV0+Q969S8); test: Inhibition of HDAC in HUVEC using Boc-Lys(Ac)-AMC substrate incubated for 18 hrs by fluorescence based assay; assay type: protein assay
Outline: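 Human total HDAC in whole HUVEC cells: about 15000 cells/well, 24 h at 37 °C/5% CO₂ before compound; then Boc-Lys(Ac)-AMC 33 μM, 37 °C 6 h, trypsin/Nonidet P-40 stop 2 h, fluorescence Ex 360/Em 460 nm. Inhibition relative to control after blank subtraction; three independent experiments.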

Candida albicans [6] = test: Synergistic antifungal activity against Candida albicans 9884 assessed as potentiation of fluconazole antifungal activity by measuring FICI incubated for 48 hrs in presence of fluconazole by checkerboard microdilution assay; assay type: functional
Outline: (§2)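 Checkerboard broth microdilution per CLSI M27-A3 (modified), clinical Candida isolates. 48 h at 35 °C; OD630 read with background subtracted. MIC80 = 80% growth inhibition; FICI ≤0.5 synergy, >4 antagonism.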

Candida albicans [7] = test: Synergistic antifungal activity against Candida albicans 9172 assessed as fluconazole MIC incubated for 48 hrs in presence of fluconazole by microdilution assay (reference value: fluconazole alone MIC = >[…] ug/ml); assay type: functional
Candida albicans [8] = test: Synergistic antifungal activity against Candida albicans 10061 assessed as potentiation of fluconazole antifungal activity by measuring FICI incubated for 48 hrs in presence of fluconazole by checkerboard microdilution assay; assay type: functional; outline: as §2
Candida albicans [9] = test: Antifungal activity against Candida albicans 0304103 at 32 ug/ml incubated for 48 hrs by microdilution assay; assay type: functional, organism-based; details: dose 32.0 µg/ml
Candida albicans [10] = test: Antifungal activity against Candida albicans 0304103 incubated for 48 hrs by microdilution assay; assay type: functional; details: Candida albicans, 0304103, read-out: MIC80; outline: as §1
Candida albicans [11] = test: Antifungal activity against Candida albicans 9884 incubated for 48 hrs by microdilution assay; assay type: functional; outline: as §1
Pichia kudriavzevii [12] = test: Synergistic antifungal activity against Candida krusei 10153 assessed as potentiation of fluconazole antifungal activity by measuring FICI incubated for 48 hrs in presence of fluconazole by checkerboard microdilution assay; assay type: functional; outline: as §2
Candida albicans [13] = test: Synergistic antifungal activity against Candida albicans 9172 incubated for 48 hrs in presence of fluconazole by microdilution assay; assay type: functional; outline: as §1
Candida albicans [14] = test: Synergistic fungicidal activity against Candida albicans 0304103 assessed as potentiation of fluconazole antifungal activity at 32 ug/ml incubated for 48 hrs in presence of 64 ug/ml fluconazole by checkerboard microdilution assay; assay type: functional, organism-based; details: dose 32.0 µg/ml
Candida albicans [15] = test: Antifungal activity against Candida albicans 0304103 infected in ICR mouse model of candidiasis assessed as reduction in kidney fungal burden at 10 mg/kg, ip dosed 24 hrs post infection and co-treated with 1 mg/kg, ip fluconazole and measured after 5 days; assay type: functional, organism-based; details: time 5.0 day
Pichia kudriavzevii [16] = test: Synergistic antifungal activity against Candida krusei 10153 assessed as fluconazole MIC incubated for 48 hrs in presence of fluconazole by microdilution assay (reference value: fluconazole alone MIC = […] ug/ml); assay type: functional
Candida albicans [17] = test: Up-regulation of MDR1 mRNA expression in Candida albicans 0304103 at 32 ug/ml incubated for 24 hrs by RT-PCR analysis; assay type: functional; details: dose 32.0 µg/ml
Outline: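 Cells from a 1 × 10⁶ cells/mL starting suspension were split into DMSO control, FLC 32 μg/mL, test compound 32 μg/mL and combination (32 + 32 μg/mL) groups, then incubated 24 h at 35 °C in YEPD. Total RNA was extracted and reverse-transcribed. Real-time PCR ran 40 cycles (95 °C 5 s, 60 °C 34 s). Fold change was calculated by 2^−ΔΔCt against ACT1.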

Candida albicans [18] = test: Down regulation of CDR2 mRNA expression in Candida albicans 0304103 at 32 ug/ml incubated for 24 hrs in presence of 32 ug/ml fluconazole by RT-PCR analysis; assay type: functional; details: dose 32.0 µg/ml
Outline: (§3)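 C. albicans 0304103 (initial 1 × 10⁶ cells/mL) treated with DMSO, fluconazole 32 μg/mL, compound 32 μg/mL, or both in YEPD medium, 35 °C for 24 h. Total RNA extracted, reverse transcribed, real-time PCR for 40 cycles; fold change by 2^−ΔΔCt with ACT1 as internal control.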

Candida albicans [19] = test: Down regulation of ERG11 mRNA expression in Candida albicans 0304103 at 32 ug/ml incubated for 24 hrs in presence of 32 ug/ml fluconazole by RT-PCR analysis; assay type: functional; details: dose 32.0 µg/ml; outline: as §3
Candida albicans [20] = test: Antifungal activity against Candida albicans 4108 incubated for 48 hrs by microdilution assay; assay type: functional; outline: as §1
Candida albicans [21] = test: Synergistic antifungal activity against Candida albicans 0304103 incubated for 48 hrs in presence of fluconazole by microdilution assay; assay type: functional; outline: as §1
Candida albicans [22] = test: Synergistic antifungal activity against Candida albicans 9884 incubated for 48 hrs in presence of fluconazole by microdilution assay; assay type: functional; outline: as §1
Candida albicans [23] = test: Synergistic antifungal activity against Candida albicans 0304103 assessed as potentiation of fluconazole antifungal activity by measuring FICI incubated for 48 hrs in presence of fluconazole by checkerboard microdilution assay; assay type: functional; outline: as §1
Candida albicans [24] = test: Synergistic antifungal activity against Candida albicans 0304103 at 32 ug/ml incubated for 48 hrs in presence of 32 ug/ml fluconazole by microdilution assay; assay type: functional, organism-based; details: dose 32.0 µg/ml
Candida albicans [25] = test: Down regulation of CDR1 mRNA expression in Candida albicans 0304103 at 32 ug/ml incubated for 24 hrs in presence of 32 ug/ml fluconazole by RT-PCR analysis; assay type: functional; details: dose 32.0 µg/ml; outline: as §3
Candida albicans [26] = test: Synergistic antifungal activity against Candida albicans 9172 assessed as potentiation of fluconazole antifungal activity by measuring FICI incubated for 48 hrs in presence of fluconazole by checkerboard microdilution assay; assay type: functional; outline: as §2
Candida albicans [27] = test: Antifungal activity against Candida albicans 10061 incubated for 48 hrs by microdilution assay; assay type: functional; outline: as §1
[28] = Toxicity in HUVEC; assay type: cell-based; details: human, HUVEC cells

## O=C(Cc1ccc(OCCCn2c3c(c4cccc(Cl)c42)CCNC3)cc1)NO
Pichia kudriavzevii [1]
  MIC80: 8 µg/mL
Candida albicans [2]
  MIC80: > 64 µg/mL
Candida tropicalis
  Activity: Active
Candida albicans [3]
  Activity: inactive
Candida albicans [4]
  MIC80: 2 µg/mL
[5]
  inhibition: inactive
Candida albicans [6]
  fractional inhibitory concentration index (FICI): 0.039
Candida albicans [7]
  MIC80: 0.5 µg/mL
Candida albicans [8]
  fractional inhibitory concentration index (FICI): 0.062
Candida albicans [9]
  Activity: inactive
Candida albicans [10]
  MIC80: > 64 µg/mL
Candida albicans [11]
  MIC80: 64 µg/mL (≈ 155 µM)
Pichia kudriavzevii [12]
  fractional inhibitory concentration index (FICI): 0.25
Candida albicans [13]
  MIC80: 2 µg/mL
Candida albicans [14]
  Activity: Active
Candida albicans [15]
  Activity: Active
Pichia kudriavzevii [16]
  MIC80: 8 µg/mL
Candida albicans [17]
  Activity: Active
Candida albicans [18]
  Activity: Active
Candida albicans [19]
  Activity: Active
Candida albicans [20]
  MIC80: 64 µg/mL (≈ 155 µM)
Candida albicans [21]
  MIC80: 2 µg/mL
Candida albicans [22]
  MIC80: 2 µg/mL
Candida albicans [23]
  fractional inhibitory concentration index (FICI): 0.035
Candida albicans [24]
  Activity: Active
Candida albicans [25]
  Activity: Active
Candida albicans [26]
  fractional inhibitory concentration index (FICI): 0.039
Candida albicans [27]
  MIC80: > 64 µg/mL
[28]
  IC50: 9.64 µM
